This note sets out measurements from ChEMBL document CHEMBL1121748, “Antimycotic imidazoles. 5. Synthesis and antimycotic properties of 1-[[2-aryl-4-(arylalkyl)-1,3-dioxolan-2-yl]methyl]-1H-imidazoles” (1981).

The test system of assay [1] is Microsporum canis. The assay is described as follows: Antifungal activity against Microsporum canis. Type of assay: functional.
Assay [2] deals with Streptococcus pyogenes. Nature of the assay: Antibacterial activity against Streptococcus pyogenes. Type of assay: functional.
Assay [3] concerns Trichophyton rubrum. The assay is described as follows: Antifungal activity against Trichophyton rubrum. The class given is functional.
Assay [4] relates to Sporothrix schenckii. The assay is described as follows: Antifungal activity against Sporothrix schenck ii. The class given is functional.
Assay [5] concerns Candida tropicalis. The assay is described as follows: Antifungal activity against Candida tropicalis. Type of assay: functional.
Assay [6] relates to Trichophyton mentagrophytes. The assay is described as follows: Compound was tested for antifungal activity against Trichophyton mentagrophytes.
Assay [7] concerns Staphylococcus haemolyticus. The assay is described as follows: Antibacterial against Staphylococcus hemolyticus. Type of assay: functional.
Assay [8] has as its system Cryptococcus neoformans. The assay is described as follows: Antifungal activity against Cryptococcus neoformans. Type of assay: functional.
In assay [9] the test system is Saprolegnia. The assay is described as follows: Antifungal activity against Saprolegnia species. The class given is functional.
The nature of assay [10]: Ratio of animals cured to that of animals infected, tested in vivo for antifungal activity against vaginal candidosis in rat; 1/2.
Assay [11] concerns Mucor. Nature of the assay: Antifungal activity against Mucor species. Type of assay: functional.
Assay [12] concerns Phialophora verrucosa. The assay is described as follows: Antifungal activity against Phialophora verrucosa. Type of assay: functional.
Assay [13] has as its system Aspergillus fumigatus. The assay is described as follows: Antifungal activity against Aspergillus fumigatus. The class given is functional.
For assay [14], the system named is Candida albicans. The assay is described as follows: Antifungal activity against Candida albicans. Type of assay: functional.
The subject of assay [15] is Erysipelothrix rhusiopathiae. The assay is described as follows: Antibacterial activity against Erysipelothrix insidiosa. Type of assay: functional.
Assay [16] can be described thus: Ratio of animals cured to that of animals infected, tested in vivo for antifungal activity against vaginal candidosis in rat; 2/4.
Assay [17] relates to Trichophyton benhamiae. The assay is described as follows: Antifungal activity against Trichophyton mentagrophytes. Type of assay: functional, trychophyton mentagrophytes.
Assay [18] can be described thus: Ratio of animals cured to that of animals infected, tested in vivo for antifungal activity against cutaneous candidosis in guinea pig; 1/2. The class given is functional.
Assay [19] can be described thus: Ratio of animals cured to that of animals […], Tested in vivo for antifungal activity against vaginal candidosis in rat; 2/4. The class given is functional.
The nature of assay [20]: Ratio of animals cured to that of animals infected, tested in vivo for antifungal activity against cutaneous candidosis in guinea pig; 0/2. The class given is functional.
A short description of assay [21]: Ratio of animals cured to that of animals infected, tested in vivo for antifungal activity against cutaneous candidosis in guinea pig; 3/4. Type of assay: functional.
A short description of assay [22]: Ratio of animals cured to that of animals infected, tested in vivo for antifungal activity against vaginal candidosis in rat; 0/2.
Assay [23] concerns Saprolegnia. The assay is described as follows: compound was tested for antifungal activity against Saprolegnia species. The class given is functional.
For assay [24], the system named is Phialophora verrucosa. Nature of the assay: compound was tested for antifungal activity against Phialophora verrucosa. Type of assay: functional.
A short description of assay [25]: Ratio of animals cured to that of animals […], Tested in vivo for antifungal activity against vaginal candidosis in rat; 0/2. The class given is functional.
A short description of assay [26]: Ratio of animals cured to that of animals infected, tested in vivo for antifungal activity against cutaneous candidosis in guinea pig; 4/13. The class given is functional.
The nature of assay [27]: Ratio of animals cured to that of animals […], Tested in vivo for antifungal activity against vaginal candidosis in rat; 0/6. Type of assay: functional.
Assay [28] can be described thus: Ratio of animals cured to that of animals infected, tested in vivo for antifungal activity against vaginal candidosis in rat; 0/2. The class given is functional. The gist of the method: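 Rat experimental vaginal candidosis. Compounds were given orally as a suspension in polyethylene glycol 200 at 10 mg/kg/day for 14 consecutive days.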

With `Cc1ccc(C2COC(Cn3ccnc3)(c3ccc(Br)cc3)O2)cc1` (stereo unspecified), the Inhibition in [1] was <1 µg/mL; in assay [2] it was 10 µg/mL; in [3], <1 µg/mL; in assay [4], 100 µg/mL; in [5], >100 µg/mL; in [6] it was 10 µg/mL. Further, the Inhibition in assay [7] was 10 µg/mL; in [8], 10 µg/mL; in assay [9], 100 µg/mL; in [11], 10 µg/mL; in assay [12], 100 µg/mL; in assay [13], <1 µg/mL. Also, the Inhibition in assay [14] came out at 10 µg/mL; in assay [15], 1 µg/mL. Moreover, the Ratio in [10] is on record as 1.
For `Fc1ccc(C2COC(Cn3ccnc3)(c3ccc(Br)cc3)O2)cc1` (stereo unspecified), the Inhibition in assay [1] is <1 µg/mL; in assay [2] it was <1 µg/mL; in assay [3] it was <1 µg/mL; in assay [4], 10 µg/mL; in [5], 100 µg/mL; in [7], 100 µg/mL. The Inhibition is 10 µg/mL in [8]; <1 µg/mL in assay [17]; 100 µg/mL in [9]; <1 µg/mL in assay [11]; 100 µg/mL in assay [12]; <1 µg/mL in assay [13]. The Inhibition in [14] was 100 µg/mL; in [15], 10 µg/mL. Moreover, the Ratio amounted to 2 in assay [16] and 0.5 in assay [18].
As for `COc1ccc(CCC2COC(Cn3ccnc3)(c3ccc(Cl)cc3Cl)O2)cc1` (stereo unspecified), the Inhibition was 1 µg/mL in assay [1]; <1 µg/mL in assay [2]; <1 µg/mL in assay [3]; 10 µg/mL in assay [4]; 10 µg/mL in assay [5]; 100 µg/mL in [7]. In addition, the Inhibition in assay [8] was 1 µg/mL; in [17], <1 µg/mL; in assay [9], 100 µg/mL; in [11], 100 µg/mL; in [12] it was 100 µg/mL; in [13] it was <1 µg/mL. The Inhibition in assay [14] is 100 µg/mL; in [15], <1 µg/mL. Moreover, the Ratio in assay [19] came out at 0.5; in assay [20] it was 0.
With `Clc1ccc(C2(Cn3ccnc3)OCC(c3ccc(Br)cc3)O2)c(Cl)c1` (stereo unspecified), the Inhibition in assay [1] is <1 µg/mL; in [2] it was 1 µg/mL; in [3] it was <1 µg/mL; in assay [4], 10 µg/mL; in assay [5] it was 10 µg/mL; in assay [7], 10 µg/mL. The Inhibition in [8] was <1 µg/mL; in assay [17], <1 µg/mL; in [9], 100 µg/mL; in [11], 10 µg/mL; in [12], 100 µg/mL; in [13], <1 µg/mL. Also, the Inhibition in [14] worked out at 100 µg/mL; in assay [15], 1 µg/mL. For the same compound, the Ratio amounted to 0.75 in assay [21] and 0 in assay [22].
Regarding `Clc1ccc(C2COC(Cn3ccnc3)(c3ccccc3)O2)c(Cl)c1` (stereo unspecified), the Inhibition was 10 µg/mL in [1]; 1 µg/mL in assay [2]; <1 µg/mL in assay [3]; 10 µg/mL in assay [4]; >100 µg/mL in assay [5]; 10 µg/mL in assay [7]. Moreover, the Inhibition in assay [8] was 10 µg/mL; in [17] it was <1 µg/mL; in assay [23], 100 µg/mL; in assay [11], 100 µg/mL; in assay [12] it was 100 µg/mL; in assay [13] it was 10 µg/mL. The Inhibition was >100 µg/mL in assay [14] and 10 µg/mL in [15]. The Ratio in assay [20] was determined as 0.
`Clc1ccc(C2(Cn3ccnc3)OCC(CCc3ccccc3)O2)c(Cl)c1` (stereo unspecified): the Inhibition was <1 µg/mL in assay [1]; <1 µg/mL in assay [2]; <1 µg/mL in [3]; <1 µg/mL in [4]; 100 µg/mL in assay [24]; 10 µg/mL in [5]. In addition, the Inhibition in [7] was 10 µg/mL; in [8] it was <1 µg/mL; in assay [17] it was <1 µg/mL; in assay [9] it was 100 µg/mL; in [11], 10 µg/mL; in assay [13] it was <1 µg/mL. For the same compound, the figures for the Inhibition in assay [14] and in [15] were 100 µg/mL and <1 µg/mL, respectively. In addition, the Ratio in assay [25] is recorded as 0.
Take `Clc1ccc(COC(Cn2ccnc2)c2ccc(Cl)cc2Cl)c(Cl)c1` (stereo unspecified) [MICONAZOLE]: the Inhibition is 1 µg/mL in assay [1]; <1 µg/mL in [2]; <1 µg/mL in [3]; 1 µg/mL in assay [4]; 100 µg/mL in assay [5]; 10 µg/mL in [7]. Besides, the Inhibition is 1 µg/mL in assay [8]; <1 µg/mL in assay [17]; 10 µg/mL in [9]; >100 µg/mL in [11]; 100 µg/mL in [12]; 10 µg/mL in [13]. Moreover, the values for the Inhibition in [14] and in [15] were 10 µg/mL and <1 µg/mL, respectively. Also, the Ratio was found to be 0.31 in [26] and 0 in assay [27].
With `Clc1ccc(CCC2COC(Cn3ccnc3)(c3ccc(Cl)cc3Cl)O2)cc1` (stereo unspecified), the Inhibition in assay [1] was 1 µg/mL; in assay [2], <1 µg/mL; in [3], 1 µg/mL; in assay [4], 1 µg/mL; in [5], 10 µg/mL; in assay [7], 10 µg/mL. For the same compound, the Inhibition in assay [8] was <1 µg/mL; in assay [17] it was <1 µg/mL; in [9], 100 µg/mL; in [11], 10 µg/mL; in assay [12], 100 µg/mL; in assay [13] it was 10 µg/mL. The Inhibition in assay [14] was 10 µg/mL; in [15], <1 µg/mL. The Ratio in [16] was 2; in assay [20], 0.
In the case of `Clc1ccc(C2COC(Cn3ccnc3)(c3ccccc3)O2)cc1` (stereo unspecified), the Inhibition in [1] is <1 µg/mL; in assay [2], 1 µg/mL; in assay [3] it was <1 µg/mL; in assay [4] it was 10 µg/mL; in [5], 100 µg/mL; in assay [7], 100 µg/mL. Also, the Inhibition is 10 µg/mL in [8]; <1 µg/mL in assay [17]; 100 µg/mL in assay [9]; 100 µg/mL in [11]; 100 µg/mL in assay [12]; 10 µg/mL in [13]. In addition, the results for the Inhibition in assay [14] and in assay [15] were >100 µg/mL and 1 µg/mL, respectively. The results for the Ratio in assay [18] and in [28] were 1 and 0, respectively.
